Holding throughout (assay type): functional
For experiment [1], the system named is MIA PaCa-2. Description: Growth inhibition of human MIAPaCa2 cells at 50 uM after 48 hrs by MTT assay. As to conditions: MIA PaCa-2, 48 h, read-out: GI. Put shortly:
(§1)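 Single-concentration MTT screen at 50 µM over 48 h in 96-well plates. Compounds giving >50% inhibition were rescreened at 30 µM. OD read at 570 nm, reference 620 nm. Result expressed as % growth inhibition versus untreated control. Mitomycin C, adriamycin or 5-fluorouracil used as positive controls. Mean ± SD of three independent experiments.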
A general note: Formazan colour is commonly taken as a measure of viable cells.

For experiment [2], the system named is ASPC1. Put plainly: Growth inhibition of human AsPC1 cells at 50 uM after 48 hrs by MTT assay. Particulars: ASPC1, 48 h, read-out: GI. Put shortly:
as §1

In experiment [3] the test system is Caco-2. Description: Growth inhibition of human Caco2 cells at 50 uM after 48 hrs by MTT assay. Particulars: Caco-2, 48 h, read-out: GI. The procedure, abridged:
as §1

The subject of experiment [4] is HL-60. Description: Growth inhibition of human HL60 cells at 50 uM after 48 hrs by MTT assay. As to conditions: HL-60, 48 h, read-out: GI. The procedure, abridged:
as §1

The test system of experiment [5] is PC-3. Put plainly: Growth inhibition of human PC3 cells at 50 uM after 48 hrs by MTT assay. As to conditions: PC-3, 48 h, read-out: GI. Put shortly: as §1
For experiment [6], the system named is MCF7. Description: Growth inhibition of human MCF7 cells at 50 uM after 48 hrs by MTT assay. As to conditions: MCF7, 48 h, read-out: GI. The procedure, abridged: as §1
For experiment [7], the system named is MDA-MB-435. Put plainly: Growth inhibition of human MDA-MB-435 cells at 50 uM after 48 hrs by MTT assay. As to conditions: MDA-MB-435, 48 h, read-out: GI. The procedure, abridged:
as §1

As to `Cc1ccc(/C=C/C(=O)c2cc3c(c4c2OC(C)(C)CC4)OC(C)(C)CC3)cc1`, the inhibition of growth at 50 µM in experiment [1] is 41%; in experiment [2] it was 2%; in experiment [3], 11%; in experiment [4], 18%; in experiment [5], 48%; in experiment [6], 15%. Moreover, the inhibition of growth at 50 µM in experiment [7] turned out to be 38%.

Take `COc1ccc(OC)c(/C=C/C(=O)c2cc3c(c4c2OC(C)(C)CC4)OC(C)(C)CC3)c1`: the inhibition of growth at 50 µM stood at 17% in experiment [1]; 2% in experiment [2]; 23% in experiment [3]; 27% in experiment [4]; 36% in experiment [5]; 15% in experiment [6]. In addition, the inhibition of growth at 50 µM in experiment [7] came to 52%.

Turning to `COc1ccc(/C=C/C(=O)c2cc3c(c4c2OC(C)(C)CC4)OC(C)(C)CC3)cc1`, the inhibition of growth at 50 µM is 30% in experiment [1]; 12% in experiment [2]; 16% in experiment [3]; 5% in experiment [4]; 63% in experiment [5]; 7% in experiment [6]. Moreover, the inhibition of growth at 50 µM in experiment [7] came to 53%.

As for `CC1(C)CCc2cc(C(=O)/C=C/c3ccccc3)c3c(c2O1)CCC(C)(C)O3`, the inhibition of growth at 50 µM was determined as 24% in experiment [1]; 17% in experiment [2]; 34% in experiment [3]; 32% in experiment [4]; 51% in experiment [5]; 14% in experiment [6]. In experiment [7], the inhibition of growth at 50 µM turned out to be 47%.

On to `COc1cc(OC)c(/C=C/C(=O)c2cc3c(c4c2OC(C)(C)CC4)OC(C)(C)CC3)c(OC)c1`, for which the inhibition of growth at 50 µM in experiment [1] worked out at 27%; in experiment [2], 5%; in experiment [3] it was 17%; in experiment [4], 77%; in experiment [5], 62%; in experiment [6], 26%. For the same compound, the inhibition of growth at 50 µM in experiment [7] was found to be 32%.

`CC(=O)c1cc2c(c3c1OC(C)(C)CC3)OC(C)(C)CC2`: the inhibition of growth at 50 µM amounted to 25% in experiment [1]; 5% in experiment [2]; 20% in experiment [3]; 25% in experiment [4]; 19% in experiment [5]; 18% in experiment [6]. Further, the inhibition of growth at 50 µM in experiment [7] is 2%.

For the compound `CC1(C)CCc2cc(C(=O)/C=C/c3cccc(Cl)c3)c3c(c2O1)CCC(C)(C)O3`, the inhibition of growth at 50 µM was 24% in experiment [1]; 24% in experiment [2]; 31% in experiment [3]; 60% in experiment [4]; 59% in experiment [5]; 16% in experiment [6]. Further, the inhibition of growth at 50 µM in experiment [7] came to 54%.

As to `CC1(C)CCc2cc(C(=O)/C=C/c3ccccc3Cl)c3c(c2O1)CCC(C)(C)O3`, the inhibition of growth at 50 µM in experiment [1] stood at 31%; in experiment [2], 15%; in experiment [3] it was 11%; in experiment [4] it was 41%; in experiment [5] it was 52%; in experiment [6], 9%. The inhibition of growth at 50 µM in experiment [7] was 33%.

As for `CC1(C)CCc2cc(C(=O)/C=C/c3ccc(Br)cc3)c3c(c2O1)CCC(C)(C)O3`, the inhibition of growth at 50 µM in experiment [1] was determined as 45%; in experiment [2] it was 27%; in experiment [3] it was 28%; in experiment [4] it was 25%; in experiment [5], 33%; in experiment [6], 16%. The inhibition of growth at 50 µM in experiment [7] came to 52%.

For the compound `CC1(C)CCc2cc(C(=O)/C=C/c3ccc(F)cc3)c3c(c2O1)CCC(C)(C)O3`, the inhibition of growth at 50 µM amounted to 38% in experiment [1]; 28% in experiment [2]; 12% in experiment [3]; 38% in experiment [4]; 59% in experiment [5]; 17% in experiment [6]. In experiment [7], the inhibition of growth at 50 µM stood at 52%.

For the origin of these results see ChEMBL document CHEMBL2331355, “Synthesis, structure activity relationship and mode of action of 3-substitutedphenyl-1-(2,2,8,8-tetramethyl-3,4,9,10-tetrahydro-2H,8H-pyrano[2,3-f]chromen-6-yl)-propenones as novel anticancer agents in human leukaemia HL-60 cells” (Eur J Med Chem, 2013).
